# Assay outcomes from PubChem.
# Only some compounds are listed: those with a hit (about 3.6% of all), similar ones and a draw of the others.
# HSF1 activator: increases HSF-1 driven luciferase reporter signal. AID 504408. activation, % at 9 µM. NIH3T3-HGL HSF-1 luciferase reporter, MG132, 8 h; 100% = twice DMSO control signal. hit rate 1.7% among 300,000;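 active = mean replicate activation of at least 50% with a set share of replicates each reaching 50%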
# Wnt act: Wnt/beta-catenin pathway activation | hit rate 1.2% among 300,000 | Wnt/beta-catenin reporter cell assay, activator, plate reader | activation, % at 9.35 µM; in the data active = activation above about 30%, passing the limit was not always enough
# SR-BI HDL uptake: inhibitors of mouse SR-BI mediated HDL lipid uptake. Q61009. ldlA[mSR-BI] CHO cells, DiI-HDL uptake fluorescence, 3 h. inhibition, % at 12.5 µM. hit rate 0.96% among 320,000;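 active = mean replicate inhibition of at least 70% and a set share of replicates each scoring 70 or more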
# Target sequence (Q61009 whole entry, looked up): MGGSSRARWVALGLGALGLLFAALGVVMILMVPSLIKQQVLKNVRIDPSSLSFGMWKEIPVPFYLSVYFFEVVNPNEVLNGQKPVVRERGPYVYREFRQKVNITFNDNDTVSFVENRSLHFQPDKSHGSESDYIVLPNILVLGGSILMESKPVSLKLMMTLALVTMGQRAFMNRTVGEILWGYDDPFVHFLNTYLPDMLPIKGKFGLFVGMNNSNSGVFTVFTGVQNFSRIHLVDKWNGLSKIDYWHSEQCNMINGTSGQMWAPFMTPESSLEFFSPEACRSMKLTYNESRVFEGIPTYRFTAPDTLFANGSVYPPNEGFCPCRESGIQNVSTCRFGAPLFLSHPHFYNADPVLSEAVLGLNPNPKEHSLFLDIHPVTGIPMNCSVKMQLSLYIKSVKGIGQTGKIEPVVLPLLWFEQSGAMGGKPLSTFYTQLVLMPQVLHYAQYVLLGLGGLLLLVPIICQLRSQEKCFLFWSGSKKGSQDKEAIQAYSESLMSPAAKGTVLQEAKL
# SR-BI DiI-HDL act: SR-BI HDL lipid transfer activation; activation, % at 12.5 µM; CHO ldlA[mSR-BI] cells, DiI-HDL uptake fluorescence, 3 h; 100 = double the neutral-control signal; hit rate 0.096% among 320,000;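 active = mean replicate activation of at least 60% and every replicate at or above 60%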
#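 System: CHO ldlA[mSR-BI] cells / Medium: HEPES-buffered (25 mM, pH 7.4) F12 plus 0.5% BSA / Probe or stimulus: labelled HDL, 10 µg/mL / Doses: single compound concentration, delivered by pin transfer / Schedule: 3 h, 37 °C / Measured by: DiI fluorescence, bottom read / Measure: cell-associated DiI fluorescence as measure of HDL uptake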
# MITF act: MITF TRPM1 promoter activation in melanoma cells; SK-MEL-5 TRPM1-promoter luciferase, 24 h; % of positive control, neutral wells = 0; activation, % at 12.5 µM; hit rate 0.75% among 300,000;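 active = mean activation of at least 80% with every replicate also reaching 80%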
# A number is an active result; . = inactive; ? = inconclusive; / = not tested or not shown.
SMILES,HSF1 activator,Wnt act,SR-BI HDL uptake,SR-BI DiI-HDL act,MITF act
CCCCCCN1CCN(C2CN(Cc3ccccc3)S(=O)(=O)C2)CC1 (configuration not stated),/,.,/,/,/
O=C(c1ccc(Cl)cc1)N1N=CCC1(O)c1ccc(Cl)cc1 (configuration not stated),.,.,88.4,.,/
O=C(Cn1cnc2ccccc2c1=O)c1ccccc1,.,/,.,.,/
Cc1c(C(=O)NC2CCCCC2)oc2ccc(F)cc12,.,.,.,.,.
COC(=O)c1ccc2nc(-c3ccc(OC)c(OC)c3)c(Cc3ccc(OC)cc3C)n2c1,/,.,/,/,/
COc1nc(-c2ccccc2)ccc1-c1noc(C)n1,/,50,.,.,/
N#CCC(=O)N/N=C/c1cc([N+](=O)[O-])ccc1N1CCCC1,.,.,.,.,.
O=C(Nc1nccs1)c1ccc(COc2ccc(Cl)cc2)o1,56,/,.,.,.
CC(O)(c1ccc(F)c(F)c1)c1nc(-c2ccc(S(C)(=O)=O)cc2)cs1 (configuration not stated),/,.,/,/,/
Cc1cc(=O)oc2cc(NC(=O)c3ccc(OC(F)F)cc3)ccc12,.,.,.,.,86.1
CC(=O)NC(C)(c1ccccc1)c1nc(-c2cccc(C(F)(F)F)c2)cs1 (configuration not stated),/,.,/,/,/
COc1ccc(-c2nc3c(C)cc(Br)cn3c2Cc2ccccc2C(F)(F)F)cc1OC,/,.,/,/,/
O=C1c2ccccc2C(O)N1c1ccccc1 (configuration not stated),.,.,.,.,.
Cc1ccc(N/N=C2\CS(=O)(=O)N(C)c3ccsc32)cc1,87.5,.,.,.,.
CC(C)c1ccc(-c2nc(N3CCCCCC3)nc3n[nH]c(N)c23)cc1,.,.,89.6,.,/
Cc1cc(C(=O)COC(=O)c2ccc(Br)o2)c(C)n1Cc1ccco1,.,60,/,/,/
CSc1ccc(CN2CCC2(C)C(=O)Nc2cccc(NS(C)(=O)=O)c2)cc1 (configuration not stated),/,.,/,/,/
Clc1ncccc1-c1nc2ccccc2s1,.,.,.,.,.
O=C(NCC(=O)N(c1cccc(F)c1)C(C(=O)NC1CCCC1)c1ccncc1)c1ccco1 (configuration not stated),54.3,.,.,.,.
O=C(/C=C/c1ccco1)Oc1cc(Br)cc(/C=N/NC(=O)c2ccccc2O)c1,.,.,134,.,.
CC1CC(C)CN(C(=O)c2ccc3c(=O)n(Cc4ccc5c(c4)OCO5)c(=S)[nH]c3c2)C1 (configuration not stated),65,/,.,.,/
Clc1c(-c2ccccc2)nnn1-c1ccccc1,75,.,.,.,.
CCOc1ccc(NC(=O)CN(C)C(=O)/C=C/c2ccco2)cc1OCC,/,.,.,.,.
O=C(Nc1ccc(F)cc1)C(c1cc2ccccc2o1)N1CCN(C(=O)c2ccco2)CC1 (configuration not stated),/,.,/,/,/
Cc1ccc(NC(=O)CSC(C)C(=O)OCc2cc(=O)oc3cc(O)ccc23)cc1 (configuration not stated),/,.,/,/,/
SMILES,HSF1 activator,Wnt act,SR-BI HDL uptake,SR-BI DiI-HDL act,MITF act
COc1ccc(C)cc1S(=O)(=O)N(C)CC(=O)N1CCC(C(N)=O)CC1,.,.,.,.,.
CC1=C(C(=O)N(C(C)C)C(C)C)CC(CC(=O)NCc2ccco2)C(=O)N1Cc1ccc(F)cc1 (configuration not stated),/,.,/,/,/
Cc1snc(SCC(=O)c2ccc(Cl)cc2)c1C#N,.,/,.,.,126
COc1cc(NC(=O)c2ccccc2F)ccc1NC(=O)c1cc2ccccc2o1,.,.,87.2,.,.
CN(C)CCN[C@H]1CCC2C3CC=C4C[C@@H](O)CC[C@]4(C)C3CC[C@@]21C (some centres not stated),/,.,.,.,.
O=c1oc(-c2cccs2)nc2sc3c(c12)CCCCC3,.,.,.,.,?
CCN(Cc1ccccc1)C(=O)C1CCN(C/C(C)=C/c2ccccc2)CC1,88,.,.,.,.
C=CCn1c(SCC(N)=O)nc2scc(-c3ccc(C)o3)c2c1=O,.,47.6,.,.,.
O=C(Nc1cnc2ccccn2c1=O)c1ccc(Cl)cc1,.,/,.,.,86
O=C(COC(=O)c1ccccc1C(=O)c1ccc(Cl)cc1)NCCc1ccccc1,.,.,.,.,.
COc1ccccc1N(CC(=O)N1CCN(Cc2ccccc2)CC1)S(=O)(=O)c1ccccc1,/,.,/,/,/
CC(C)(C)NC(=O)C(c1cc2ccccc2o1)n1c(-c2ccc(-c3ccccc3)cc2)nc2ccccc21 (configuration not stated),/,50.7,/,/,/
C=CCN(CC=C)C[C@@H]1CSCCS(=O)(=O)N1,/,.,/,/,/
COc1ccc(S(=O)(=O)NCCc2c(C)nn(C)c2Oc2ccccc2)cc1,.,.,.,.,.
COc1cc(/C=C/C(=O)c2ccc(C)c([N+](=O)[O-])c2)cc(OC)c1O,128,.,.,.,.
